According to ChEMBL document CHEMBL1240487, “Discovery of a potent, selective, and orally bioavailable pyridinyl-pyrimidine phthalazine aurora kinase inhibitor” (J Med Chem, 2010):
Converted amounts (≈) assume the structure as drawn. One block for each compound: values may come before it. The source made the active and inactive calls. The rule behind the calls is not given here.

Legend:
[1] = biological target: Aurora kinase B (Homo sapiens, UniProt Q96GD4); test: Inhibition of aurora B in human HeLa cells assessed as increase of >= 4N DNA level at 0.313 uM after 24 hrs using Hoechst staining by flow cytometry; type: cell-based
Aurora kinase B, sequence (Q96GD4 whole entry): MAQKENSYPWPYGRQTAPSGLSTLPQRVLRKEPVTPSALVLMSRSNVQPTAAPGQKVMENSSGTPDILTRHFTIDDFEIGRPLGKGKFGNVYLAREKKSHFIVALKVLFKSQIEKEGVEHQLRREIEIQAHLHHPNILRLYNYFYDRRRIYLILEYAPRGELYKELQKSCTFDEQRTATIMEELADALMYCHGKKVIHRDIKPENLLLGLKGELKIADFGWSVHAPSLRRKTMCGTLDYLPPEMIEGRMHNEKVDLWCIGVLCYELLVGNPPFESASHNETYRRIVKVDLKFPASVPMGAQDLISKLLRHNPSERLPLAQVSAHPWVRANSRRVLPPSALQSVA
Method in brief: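 In the 24 h DNA ploidy assay, HeLa cells were exposed to compound for 24 h. The read-out was accumulation of cells with ≥4N DNA content relative to control. For the single-concentration test, cells were treated at 0.313 μM, and p-histone H3 Ser10 and DNA content (2N/4N/8N) were read by flow cytometry. The ploidy read-out gave an EC50.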

[2] = biological target: Ribosomal protein S6 kinase alpha-5 (Homo sapiens, UniProt O75582); test: Inhibition of MSK1 by HTRF assay
Ribosomal protein S6 kinase alpha-5, sequence (O75582 whole entry): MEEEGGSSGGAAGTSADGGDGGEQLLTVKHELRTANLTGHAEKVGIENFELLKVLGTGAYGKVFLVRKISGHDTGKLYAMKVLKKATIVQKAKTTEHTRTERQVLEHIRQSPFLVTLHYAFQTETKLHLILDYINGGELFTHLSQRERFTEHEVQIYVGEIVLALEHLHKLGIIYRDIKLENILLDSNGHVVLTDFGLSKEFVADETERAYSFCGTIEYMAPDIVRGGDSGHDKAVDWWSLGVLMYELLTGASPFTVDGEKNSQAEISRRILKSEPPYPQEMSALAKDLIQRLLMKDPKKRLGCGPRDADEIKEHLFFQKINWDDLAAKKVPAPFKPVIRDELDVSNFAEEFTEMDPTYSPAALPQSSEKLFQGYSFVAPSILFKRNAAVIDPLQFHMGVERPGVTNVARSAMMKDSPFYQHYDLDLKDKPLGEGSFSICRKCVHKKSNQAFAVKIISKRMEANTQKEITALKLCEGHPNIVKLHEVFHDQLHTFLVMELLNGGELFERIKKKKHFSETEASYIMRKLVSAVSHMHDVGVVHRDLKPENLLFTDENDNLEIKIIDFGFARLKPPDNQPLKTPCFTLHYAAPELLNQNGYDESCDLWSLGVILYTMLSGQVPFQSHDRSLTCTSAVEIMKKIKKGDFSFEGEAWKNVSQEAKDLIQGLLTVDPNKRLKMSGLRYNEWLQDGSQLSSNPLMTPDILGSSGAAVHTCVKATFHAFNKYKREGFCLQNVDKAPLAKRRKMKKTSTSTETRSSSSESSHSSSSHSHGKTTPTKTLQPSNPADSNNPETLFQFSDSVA
Method in brief: (§1)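 Enzyme inhibition was run with ATP at its Km for each kinase. Values are averages of at least two determinations.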

[3] = biological target: Tyrosine-protein kinase BTK (Homo sapiens, UniProt Q06187); test: Inhibition of BTK by HTRF assay
Tyrosine-protein kinase BTK, sequence (Q06187 whole entry): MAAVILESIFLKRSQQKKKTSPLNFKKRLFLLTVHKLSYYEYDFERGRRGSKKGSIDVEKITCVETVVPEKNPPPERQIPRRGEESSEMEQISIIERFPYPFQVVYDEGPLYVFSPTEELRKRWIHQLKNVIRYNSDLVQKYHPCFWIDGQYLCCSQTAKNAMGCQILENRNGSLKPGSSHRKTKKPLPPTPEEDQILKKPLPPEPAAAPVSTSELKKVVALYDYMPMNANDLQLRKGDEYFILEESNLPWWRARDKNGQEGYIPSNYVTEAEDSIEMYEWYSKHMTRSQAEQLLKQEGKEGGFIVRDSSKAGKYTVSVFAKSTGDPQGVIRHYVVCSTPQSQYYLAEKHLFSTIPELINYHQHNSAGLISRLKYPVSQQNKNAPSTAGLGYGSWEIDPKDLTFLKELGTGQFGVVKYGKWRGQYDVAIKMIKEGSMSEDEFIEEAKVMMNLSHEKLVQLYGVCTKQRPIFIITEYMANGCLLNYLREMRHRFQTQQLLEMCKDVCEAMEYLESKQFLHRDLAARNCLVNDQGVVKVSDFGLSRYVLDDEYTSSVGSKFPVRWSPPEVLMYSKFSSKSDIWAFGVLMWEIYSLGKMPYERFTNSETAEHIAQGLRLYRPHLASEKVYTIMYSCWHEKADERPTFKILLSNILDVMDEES

[4] = tested on: Plasma; test: Fraction unbound in mouse plasma at 10 uM after 24 hrs by ultrafiltration; type: ADME, cell-free
[5] = biological target: T1, Tyrosine-protein kinase ZAP-70 (Homo sapiens, UniProt P43403); test: Inhibition of Zap70 by HTRF assay; method in brief: as §1
T1 sequence (P43403 whole entry): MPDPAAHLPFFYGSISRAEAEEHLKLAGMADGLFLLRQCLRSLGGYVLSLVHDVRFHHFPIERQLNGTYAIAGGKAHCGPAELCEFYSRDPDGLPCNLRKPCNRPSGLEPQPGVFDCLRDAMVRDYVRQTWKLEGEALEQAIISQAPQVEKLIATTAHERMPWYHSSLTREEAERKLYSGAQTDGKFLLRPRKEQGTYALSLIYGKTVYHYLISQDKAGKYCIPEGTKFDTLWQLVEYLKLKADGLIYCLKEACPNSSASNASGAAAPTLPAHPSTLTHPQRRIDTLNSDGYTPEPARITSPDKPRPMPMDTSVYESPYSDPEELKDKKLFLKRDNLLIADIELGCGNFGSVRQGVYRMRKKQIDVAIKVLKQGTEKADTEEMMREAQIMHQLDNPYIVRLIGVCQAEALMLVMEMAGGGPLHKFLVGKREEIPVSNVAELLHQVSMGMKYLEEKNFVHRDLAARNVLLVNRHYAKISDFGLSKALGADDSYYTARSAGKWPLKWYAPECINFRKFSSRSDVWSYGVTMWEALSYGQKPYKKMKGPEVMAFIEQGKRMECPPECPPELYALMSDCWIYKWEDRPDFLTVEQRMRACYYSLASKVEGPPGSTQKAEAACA

[6] = tested on: Plasma; test: Fraction unbound in mouse plasma at 10 uM after 6 hrs by ultrafiltration; type: ADME, cell-free
[7] = Aqueous equilibrium solubility of the compound in 0.01N HCL; type: physicochemical
[8] = tested on: Plasma; test: Drug level in human COLO205 cells xenografted in CD1 mouse plasma at 50 mg/kg, po after 3 to 6 hrs; type: ADME, organism-based, COLO 205; parameters: dose 50 mg/kg, route oral; settings: in vivo
Method in brief: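 COLO 205 xenograft-bearing mice received a single 50 mg/kg oral dose (N = 12 per group). Plasma was sampled at 3, 6 and 24 h (N = 4 per time point) and analyzed for drug concentration. Results are reported as mean ± SD.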

[9] = biological target: T2, Ephrin type-B receptor 4 (Homo sapiens, UniProt P54760); test: Inhibition of EphB4 by HTRF assay; method in brief: as §1
T2 sequence (P54760 whole entry): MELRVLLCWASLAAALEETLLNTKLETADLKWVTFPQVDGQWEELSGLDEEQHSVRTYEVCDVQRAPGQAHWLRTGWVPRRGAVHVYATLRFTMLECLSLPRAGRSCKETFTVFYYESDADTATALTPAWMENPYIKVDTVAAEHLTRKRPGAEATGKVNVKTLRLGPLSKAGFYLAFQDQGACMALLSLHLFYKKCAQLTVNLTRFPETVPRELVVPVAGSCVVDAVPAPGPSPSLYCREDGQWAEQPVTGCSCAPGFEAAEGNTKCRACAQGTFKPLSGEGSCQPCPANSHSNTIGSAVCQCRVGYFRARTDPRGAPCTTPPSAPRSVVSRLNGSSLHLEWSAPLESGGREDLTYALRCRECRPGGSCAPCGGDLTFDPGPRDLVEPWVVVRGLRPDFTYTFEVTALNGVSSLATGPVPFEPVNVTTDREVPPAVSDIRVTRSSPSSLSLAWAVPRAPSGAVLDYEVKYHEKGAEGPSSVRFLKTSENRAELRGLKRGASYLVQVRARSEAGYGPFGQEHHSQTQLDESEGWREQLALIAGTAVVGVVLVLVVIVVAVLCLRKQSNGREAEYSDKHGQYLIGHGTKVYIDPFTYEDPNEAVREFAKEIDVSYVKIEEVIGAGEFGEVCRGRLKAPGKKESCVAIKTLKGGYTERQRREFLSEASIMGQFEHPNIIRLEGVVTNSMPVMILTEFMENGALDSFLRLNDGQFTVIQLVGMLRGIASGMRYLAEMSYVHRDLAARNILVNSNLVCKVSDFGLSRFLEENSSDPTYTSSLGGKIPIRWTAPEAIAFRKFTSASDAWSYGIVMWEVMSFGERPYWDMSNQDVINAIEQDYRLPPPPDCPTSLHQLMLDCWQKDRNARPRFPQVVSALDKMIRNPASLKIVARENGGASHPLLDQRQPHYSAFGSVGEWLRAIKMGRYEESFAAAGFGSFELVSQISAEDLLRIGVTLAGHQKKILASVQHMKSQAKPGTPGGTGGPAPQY

[10] = biological target: Aurora kinase A (Homo sapiens) (UniProt O14965); test: Inhibition of aurora A autophosphorylation in human HeLa cells at 0.313 uM after 3 hrs by Western blotting
[11] = biological target: RAC-beta serine/threonine-protein kinase (Homo sapiens, UniProt P31751); test: Inhibition of PKBbeta by HTRF assay; method in brief: as §1
RAC-beta serine/threonine-protein kinase, sequence (P31751 whole entry): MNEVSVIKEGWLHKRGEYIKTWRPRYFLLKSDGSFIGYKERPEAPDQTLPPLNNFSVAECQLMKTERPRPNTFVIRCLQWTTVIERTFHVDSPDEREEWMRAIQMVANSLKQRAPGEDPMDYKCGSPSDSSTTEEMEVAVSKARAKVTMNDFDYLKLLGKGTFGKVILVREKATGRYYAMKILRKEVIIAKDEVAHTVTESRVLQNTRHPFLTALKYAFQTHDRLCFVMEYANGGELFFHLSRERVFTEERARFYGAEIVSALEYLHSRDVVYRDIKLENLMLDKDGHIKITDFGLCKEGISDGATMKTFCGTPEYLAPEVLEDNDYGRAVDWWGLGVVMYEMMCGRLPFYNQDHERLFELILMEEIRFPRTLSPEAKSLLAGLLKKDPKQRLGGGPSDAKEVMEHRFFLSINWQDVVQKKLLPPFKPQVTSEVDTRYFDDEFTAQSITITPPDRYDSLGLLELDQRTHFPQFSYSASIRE

[12] = biological target: Macrophage colony-stimulating factor 1 receptor (Homo sapiens, UniProt P07333); test: Inhibition of c-Fms by HTRF assay; method in brief: as §1
Macrophage colony-stimulating factor 1 receptor, sequence (P07333 whole entry): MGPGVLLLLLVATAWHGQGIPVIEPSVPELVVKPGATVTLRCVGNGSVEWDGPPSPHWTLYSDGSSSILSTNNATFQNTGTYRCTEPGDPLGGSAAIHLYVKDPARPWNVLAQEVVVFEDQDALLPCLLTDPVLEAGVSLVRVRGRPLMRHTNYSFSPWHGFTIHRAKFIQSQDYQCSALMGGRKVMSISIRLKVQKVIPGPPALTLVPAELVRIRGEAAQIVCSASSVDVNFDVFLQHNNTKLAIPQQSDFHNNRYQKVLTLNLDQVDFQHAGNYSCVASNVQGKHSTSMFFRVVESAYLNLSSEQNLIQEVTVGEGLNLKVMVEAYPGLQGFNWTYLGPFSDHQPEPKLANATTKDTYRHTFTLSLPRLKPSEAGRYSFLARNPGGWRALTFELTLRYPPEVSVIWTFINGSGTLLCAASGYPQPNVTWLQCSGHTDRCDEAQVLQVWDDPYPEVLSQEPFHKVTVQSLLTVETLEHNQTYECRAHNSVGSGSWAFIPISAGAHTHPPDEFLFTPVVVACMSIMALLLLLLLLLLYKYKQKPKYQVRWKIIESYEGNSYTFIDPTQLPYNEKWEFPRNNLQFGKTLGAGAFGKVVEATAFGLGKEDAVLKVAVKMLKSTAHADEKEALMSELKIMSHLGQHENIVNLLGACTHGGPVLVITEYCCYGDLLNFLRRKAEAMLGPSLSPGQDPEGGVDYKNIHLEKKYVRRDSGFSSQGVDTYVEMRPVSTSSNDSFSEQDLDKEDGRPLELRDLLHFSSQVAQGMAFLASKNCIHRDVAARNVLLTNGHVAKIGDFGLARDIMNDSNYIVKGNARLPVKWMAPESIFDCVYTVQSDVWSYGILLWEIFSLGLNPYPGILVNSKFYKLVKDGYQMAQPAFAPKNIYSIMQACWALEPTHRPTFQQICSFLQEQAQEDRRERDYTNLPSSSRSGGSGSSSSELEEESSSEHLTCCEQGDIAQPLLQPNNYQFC

[13] = biological target: Vascular endothelial growth factor receptor 2 (Homo sapiens, UniProt P35968); test: Inhibition of KDR by HTRF assay; method in brief: as §1
Vascular endothelial growth factor receptor 2, sequence (P35968 whole entry): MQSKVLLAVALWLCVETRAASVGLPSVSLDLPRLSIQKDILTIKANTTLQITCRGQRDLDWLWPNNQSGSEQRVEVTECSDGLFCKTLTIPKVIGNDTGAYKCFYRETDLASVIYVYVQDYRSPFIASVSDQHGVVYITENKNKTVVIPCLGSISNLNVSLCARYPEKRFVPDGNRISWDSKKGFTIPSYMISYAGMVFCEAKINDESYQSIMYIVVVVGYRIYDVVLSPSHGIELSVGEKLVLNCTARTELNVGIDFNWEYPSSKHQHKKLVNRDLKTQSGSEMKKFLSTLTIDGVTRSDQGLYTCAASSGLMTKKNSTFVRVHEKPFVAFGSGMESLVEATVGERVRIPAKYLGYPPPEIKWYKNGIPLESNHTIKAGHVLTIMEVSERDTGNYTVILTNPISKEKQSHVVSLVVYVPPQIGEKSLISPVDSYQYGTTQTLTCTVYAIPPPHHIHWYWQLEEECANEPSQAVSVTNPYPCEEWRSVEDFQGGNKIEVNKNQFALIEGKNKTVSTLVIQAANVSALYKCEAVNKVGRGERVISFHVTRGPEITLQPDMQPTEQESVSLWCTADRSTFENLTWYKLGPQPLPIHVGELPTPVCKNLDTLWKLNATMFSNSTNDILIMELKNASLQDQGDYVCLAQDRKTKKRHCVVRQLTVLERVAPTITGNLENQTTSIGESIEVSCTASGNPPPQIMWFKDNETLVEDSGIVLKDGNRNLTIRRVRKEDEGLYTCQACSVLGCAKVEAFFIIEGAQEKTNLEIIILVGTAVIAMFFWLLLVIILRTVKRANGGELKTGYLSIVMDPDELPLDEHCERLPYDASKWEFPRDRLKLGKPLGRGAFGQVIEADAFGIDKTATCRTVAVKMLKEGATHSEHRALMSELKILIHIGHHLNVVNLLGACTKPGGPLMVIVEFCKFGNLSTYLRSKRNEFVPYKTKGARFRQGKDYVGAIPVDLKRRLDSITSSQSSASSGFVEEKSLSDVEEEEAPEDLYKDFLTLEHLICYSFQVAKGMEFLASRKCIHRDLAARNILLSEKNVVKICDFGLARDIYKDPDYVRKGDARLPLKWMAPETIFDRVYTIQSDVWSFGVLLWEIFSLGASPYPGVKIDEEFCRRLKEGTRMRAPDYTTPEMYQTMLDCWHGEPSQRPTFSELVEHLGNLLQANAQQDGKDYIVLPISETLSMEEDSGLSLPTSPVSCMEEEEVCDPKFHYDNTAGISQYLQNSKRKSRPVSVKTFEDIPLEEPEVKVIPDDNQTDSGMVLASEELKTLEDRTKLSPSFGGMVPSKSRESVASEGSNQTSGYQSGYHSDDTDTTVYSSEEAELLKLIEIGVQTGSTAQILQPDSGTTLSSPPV

[14] = biological target: Tyrosine-protein kinase ABL1 (Homo sapiens, UniProt P00519); test: Inhibition of Abl by HTRF assay; method in brief: as §1
[15] = Half life in Sprague-Dawley rat at 0.5 mg/kg, iv and 2 mg/kg, po; type: ADME, organism-based; settings: in vivo
[16] = Clearance in Sprague-Dawley rat at 0.5 mg/kg, iv and 2 mg/kg, po; type: ADME, organism-based; settings: in vivo
[17] = biological target: Cyclin-dependent kinase 1 (Homo sapiens, UniProt P06493); test: Inhibition of CDK1 by HTRF assay; method in brief: as §1
Cyclin-dependent kinase 1, sequence (P06493 whole entry): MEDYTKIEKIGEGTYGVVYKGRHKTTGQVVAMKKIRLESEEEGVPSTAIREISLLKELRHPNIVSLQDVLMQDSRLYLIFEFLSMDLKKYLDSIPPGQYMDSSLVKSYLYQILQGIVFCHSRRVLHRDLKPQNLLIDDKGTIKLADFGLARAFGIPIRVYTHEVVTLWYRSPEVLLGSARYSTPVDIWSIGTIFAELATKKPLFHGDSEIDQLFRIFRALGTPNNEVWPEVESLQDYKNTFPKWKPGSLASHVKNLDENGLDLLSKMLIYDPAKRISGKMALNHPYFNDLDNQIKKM

[18] = Intrinsic clearance in rat liver microsomes at 1 uM after up to 40 mins; type: ADME, Microsome
[19] = biological target: Tyrosine-protein kinase ABL1 (Homo sapiens, UniProt P00519, T315I); test: Inhibition of Abl T315I mutant by HTRF assay; method in brief: as §1
[20] = Oral bioavailability in Sprague-Dawley rat at 2 mg/kg; type: ADME, organism-based; settings: in vivo
[21] = Volume of distribution at steady state in Sprague-Dawley rat at 0.5 mg/kg, iv and 2 mg/kg, po; type: ADME, organism-based; settings: in vivo, read-out: Vdss

Activity [1]: Active
IC50 [2]: > 25 µM
IC50 [3]: > 25 µM
unbound concentration [4]: < 2.5 ng/mL
IC50 [5]: > 25 µM
unbound concentration [6]: < 20 ng/mL
solubility thermodynamic [7]: > 200 µg/mL
Cp [8]: >= 20000 ng/ml
IC50 [9]: > 25 µM
Activity [10]: Active
IC50 [11]: > 25 µM
Structure (SMILES): CNc1nccc(-c2cccnc2Oc2ccc(Nc3nnc(-c4ccc(F)cc4)c4ccccc34)cc2)n1

IC50 [12]: 1580 nM
IC50 [13]: 3.27 µM
IC50 [14]: 503 nM
IC50 [5]: > 8 µM
IC50 [9]: > 8 µM
Structure (SMILES): CNc1nccc(-c2cccnc2Oc2ccc(NC(=O)c3cccc(C(F)(F)F)c3)cc2C)n1

half-life [15]: 168 min
IC50 [3]: > 1 µM
IC50 [5]: > 1 µM
solubility thermodynamic [7]: 5 µg/mL (≈ 10.2 µM)
clearance [16]: 60 mL/min/kg
IC50 [17]: > 1000 nM
microsomal CLint at 1 µM [18]: 663 µL/min/mg
IC50 [19]: > 1000 nM
IC50 [9]: > 1 µM
bioavailability [20]: < 1%
Vd [21]: 4.8 L/kg
Structure (SMILES): CNc1nccc(-c2cccnc2Oc2ccc(NC(=O)c3ccccc3Nc3ccccc3)cc2)n1
